ChEMBL document CHEMBL4725492, “Dioxane-Linked Amide Derivatives as Novel Bacterial Topoisomerase Inhibitors against Gram-Positive Staphylococcus aureus” (ACS Med Chem Lett, 2020)
pIC50: −log10 of the molar value. In brackets after ≈: the same amount, converted by molar mass.

How the values were obtained:
[1] = molecular target: T1, DNA gyrase (Staphylococcus aureus) (UniProt P0A0K8+P20831); test: Inhibition of Staphylococcus aureus DNA gyrase assessed as double-strand break using relaxed pBR322 as substrate by ethidium bromide-based gel electrophoresis; type: protein-complex assay; settings: dose microM 0.0001-20
Method in brief: (§1)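 S. aureus gyrase-mediated DNA cleavage: compound was incubated with enzyme and DNA, and products were resolved on an ethidium-stained gel into negatively supercoiled, nicked (single-strand break) and linear (double-strand break) forms. Lane fluorescence was corrected for differential band emission. Percent of each form was calculated, and enzyme-only cleavage was subtracted. Concentrations spanned 0.1 nM–200 μM, with a 20 μM single-point screen. Results are mean ± SD or range.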

[2] = molecular target: DNA topoisomerase 2-alpha (Homo sapiens, UniProt P11388); test: Inhibition of human topoisomerase 2alpha relative to control
Method in brief: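 Human topoisomerase IIα decatenation activity was tested at a single concentration of 100 μM and reported as percent inhibition.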

Staphylococcus aureus [3] = test: Antibacterial activity against Staphylococcus aureus D83N by CLSI based agar dilution method; type: functional
Staphylococcus aureus [4] = test: Antibacterial activity against Staphylococcus aureus ATCC 29213 by CLSI based agar dilution method; type: functional
DNA gyrase = DNA gyrase (Staphylococcus aureus, UniProt P0A0K8+P20831); test: Inhibition of Staphylococcus aureus DNA gyrase using relaxed pBR322 as substrate by gel electrophoresis; type: protein-complex assay
K562 = test: Growth inhibition of human K562 cells incubated for 48 hrs by sulforhodamine B assay; type: functional
Staphylococcus aureus [5] = test: Antibacterial activity against Staphylococcus aureus USA300 by CLSI based agar dilution method; type: functional
[6] = molecular target: T1, DNA gyrase (Staphylococcus aureus); test: Inhibition of Staphylococcus aureus DNA gyrase assessed as single-strand break using relaxed pBR322 as substrate by ethidium bromide-based gel electrophoresis; type: protein-complex assay; method in brief: as §1
[7] = molecular target: Voltage-gated inwardly rectifying potassium channel KCNH2 (Homo sapiens, UniProt Q12809); test: Inhibition of human ERG; settings: human
Staphylococcus aureus [8] = test: Antibacterial activity against Staphylococcus aureus 3527 by CLSI based agar dilution method; type: functional
[9] = Growth inhibition of human K/VP.5 cells incubated for 48 hrs by sulforhodamine B assay; type: functional
Topoisomerase IV = Topoisomerase IV (Staphylococcus aureus, UniProt P0C1S7+P0C1U9); test: Inhibition of Staphylococcus aureus topoisomerase-4 assessed as reduction in decatenation of kinetoplast DNA agarose gel electrophoresis method; type: protein-complex assay

COc1ccc2nccc(CC[C@H]3OC[C@H](NC(=O)c4ccc5c(c4)NC(=O)CS5)CO3)c2c1
inhibition [1]: Dose-dependent effect
inhibition (INH) [2]: 37%
MIC (Staphylococcus aureus [3]): > 64 µg/mL
MIC (Staphylococcus aureus [4]): 0.03 µg/mL (≈ 0.0626 µM)
pIC50 (DNA gyrase): 6.89
INH (K562): >200 µM
MIC (Staphylococcus aureus [5]): ≤ 0.125 µg/mL
inhibition [6]: Dose-dependent effect
INH [7]: > 30 µM
MIC (Staphylococcus aureus [8]): ≤ 0.125 µg/mL
INH [9]: >200 µM
pIC50 (Topoisomerase IV): 6.15
